OX1R antag-1 – antagonists of human orexin 1 receptor (OX1R) | AID 485270, 2010 | inhibition, % at 6.6 µM | OX1R-expressing cells, FRET antagonist read-out | 330,000 tested, 1.8% active; in the data active = inhibition mostly above about 38%, no sharp cut-off; inactive = mostly below about 40%;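 also: 0% = agonist challenge alone and 100% = reference antagonist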
Target sequence (O43613 whole entry, looked up): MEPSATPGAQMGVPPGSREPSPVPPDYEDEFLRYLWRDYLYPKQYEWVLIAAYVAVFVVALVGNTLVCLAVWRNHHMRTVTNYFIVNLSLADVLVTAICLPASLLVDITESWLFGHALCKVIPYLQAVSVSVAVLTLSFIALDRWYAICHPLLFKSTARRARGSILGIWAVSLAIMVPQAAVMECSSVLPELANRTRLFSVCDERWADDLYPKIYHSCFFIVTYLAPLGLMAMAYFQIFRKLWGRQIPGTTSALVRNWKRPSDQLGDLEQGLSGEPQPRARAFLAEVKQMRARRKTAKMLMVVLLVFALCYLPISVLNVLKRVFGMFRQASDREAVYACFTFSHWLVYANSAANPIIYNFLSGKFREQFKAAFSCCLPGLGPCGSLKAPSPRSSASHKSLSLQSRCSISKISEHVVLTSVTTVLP
TAAR1 antag – human TAAR1 antagonists, primary screen, Fluo-8 calcium fluorescence, CHO RD-HGA16 cells; antagonist; inhibition, % at 3 µM; 360,000 tested, 1.5% active;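 active = inhibition above a per-plate cutoff, the mean inhibition of test compounds on that plate plus 3 SD, cut at about 49% in these data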;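 also: 0% = DMSO plus EC80 beta-PEA response and 100% = DMSO alone without agonist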
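Test system – hTAAR1-expressing CHO RD-HGA16 cells, Gα16-coupled · Also added – β-PEA at EC80 concentration, post-compound challenge · Compound – 3 µM, single point · Incubation – dye loading 75 min at 37 °C, then 30 min room temperature · Measured by – Fluo-8 intracellular calcium dye fluorescence, real-time kinetic reads · Benchmarks – vehicle and agonist controls · Replicates – singlicate, one well per test compound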
TAAR1 agonist – human TAAR1 agonists, primary screen, Fluo-8 calcium fluorescence, CHO RD-HGA16 cells; vehicle wells 0%, saturating PEA agonist 100%; 360,000 tested, 0.99% active; AID 624467, 2012; activation, % at 3 µM; Trace amine-associated receptor 1 (Homo sapiens), Q96RJ0;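 active = activation above the mean activation of all test compounds in the run plus 3 SD, cut at about 38% in these data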
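System: CHO-derived RD-HGA16 cells with stable Gα16 and human TAAR1. Times: 17-24 h plating, Fluo-8 75 min 37 °C, 30 min RT. Measured by: calcium-sensitive Fluo-8 signal, excitation 470-495, emission 515-575 nm. Read-out basis: % activation relative to PEA EC100 response. Control set: DMSO and PEA EC100. Repeats: no replicates (n 1).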
OX1R antag-2 – OX1R (HCRTR1) antagonists, primary screen, fluorescence, CHO/OX1R cells, Fluo-8 calcium, orexin A; 330,000 tested, 0.43% active; inhibition, % at 5 µM; Orexin/Hypocretin receptor type 1 (Homo sapiens), O43613; Fluo-8 calcium fluorescence; AID 434989, 2010;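 active = inhibition above its plate's threshold, mean inhibition of all tested compounds on the plate plus 3 SD, cut at about 37% in these data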;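 also: 0% = orexin A challenge wells and 100% = SB-334867-A antagonist wells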
CHO parental Ca – ATP-evoked calcium signal inhibitors, parental CHO, primary screen, counter-screen for OX1R antagonist project, cell-based, fluorescence, Fluo-8 calcium dye; parental CHO-K1, ATP-induced calcium, Fluo-8 fluorescence; 330,000 tested, 0.63% active; inhibition, % at 5.6 µM; AID 463079, 2010;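 active = inhibition above that plate's mean sample inhibition plus 3 SD, cut at about 26% in these data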;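 also: 0% = ATP-challenged DMSO wells and 100% = DMSO wells without ATP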
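Test system: untransfected parental CHO cell line; also added: ATP stimulus; dosing: 5.6 µM, single dose; signal: calcium-sensitive Fluo-8 fluorescence; measure: percent inhibition of ATP-evoked calcium rise, normalized to controls; benchmarks: low control ATP plus DMSO, high control DMSO only; replication: one well per compound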
GalR3 antag – GalR3 antagonists in HEK293 cells, primary screen, cell-based, fluorescence readout; Galanin receptor type 3 (Homo sapiens), O60755; AID 651719, 2012; HEK293 GalR3-CNG cAMP membrane potential fluorescence; galR3 body fused to GalR1 C-terminus; 360,000 tested, 0.44% active; inhibition, % at 3 µM;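 active = inhibition above the screen-wide average plus 3 SD, cut at about 13% in these data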;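 also: forskolin and galanin both at EC90 stimulate the cells; cAMP rise reported by CNG channel membrane potential dye signal; 0% = forskolin plus galanin with DMSO and 100% = forskolin alone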
Active calls of the source: *. Most compounds without a hit are left out; they make up all but 4.3% or so of the library.

Results for C[C@@H](C(=O)NCc1ccccc1)[C@H]1C[C@]1(C)[C@H](NC(=O)OCc1ccccc1)c1ccccc1 ?
OX1R antag-1: 17; TAAR1 antag: 62*; TAAR1 agonist: 13; OX1R antag-2: -27; CHO parental Ca: -1; GalR3 antag: -9

What do the screens show for `Cc1ccc(OCCCC(=O)Nc2ccc(Cl)c(S(=O)(=O)N3CCOCC3)c2)cc1`?
OX1R antag-1: 2; TAAR1 antag: 33; TAAR1 agonist: 3; OX1R antag-2: 23; CHO parental Ca: -8; GalR3 antag: -8

What do the screens show for `Oc1ccc2sc(-c3ccccc3O)c(-c3ccc(OCCN4CCCCC4)cc3)c2c1`?
TAAR1 antag: 53*; TAAR1 agonist: 39*; GalR3 antag: -6

Results for Cc1ccccc1CSCC1Nc2ccc(C(=O)NCCc3ccccc3)cc2NC1=O (stereo not drawn) ?
TAAR1 antag: -15; TAAR1 agonist: 9; GalR3 antag: -1

What do the screens show for `CN(NS(=O)(=O)c1ccc(Br)cc1)c1nc(C(F)(F)F)nc2ccccc12`?
OX1R antag-1: 63*; TAAR1 antag: 3; TAAR1 agonist: 10; OX1R antag-2: -17; CHO parental Ca: 17; GalR3 antag: -4

How did C/C(=N\Nc1nc2ccccc2s1)c1cccs1 do in these assays?
OX1R antag-1: 56*; TAAR1 antag: 0; TAAR1 agonist: 10; OX1R antag-2: -22; CHO parental Ca: -19; GalR3 antag: -4

Results for CN(C(=O)COC(=O)c1ccccc1NCc1ccco1)c1c(N)n(Cc2ccccc2)c(=O)[nH]c1=O ?
OX1R antag-1: 64*; TAAR1 antag: -41; TAAR1 agonist: 1; OX1R antag-2: -10; CHO parental Ca: -18; GalR3 antag: -2

How did O=[N+]([O-])c1cc2c(c(CSc3nnc(Nc4ccccc4)s3)c1)OCOC2 do in these assays?
OX1R antag-1: 41; TAAR1 antag: 53*; TAAR1 agonist: 4; OX1R antag-2: -11; CHO parental Ca: -16; GalR3 antag: -5

What do the screens show for `O=C(CN1C(=O)c2ccc([N+](=O)[O-])cc2C1=O)NCC1CCCO1` (stereo not drawn)?
OX1R antag-1: 68*; TAAR1 antag: -57; TAAR1 agonist: 5; OX1R antag-2: -7; CHO parental Ca: 3; GalR3 antag: -1

What do the screens show for `Cc1ccc(NC2=CC(=O)C(=O)c3ccccc32)cc1`?
OX1R antag-1: 52*; TAAR1 antag: 17; TAAR1 agonist: 4; OX1R antag-2: -21; CHO parental Ca: -22; GalR3 antag: -4

What do the screens show for `O=C(NC(Cc1ccccc1)C(=O)N1CCN(c2ccccc2O)CC1)c1ccccc1` (stereo not drawn)?
TAAR1 antag: 41; TAAR1 agonist: 13; GalR3 antag: -5

How did CCN(CC(=O)Nc1ccc(NC(C)=O)cc1)C(=O)c1cn(-c2ccccc2)nc1-c1cccs1 do in these assays?
TAAR1 antag: 64*; TAAR1 agonist: 13; GalR3 antag: -5

What do the screens show for `CC1N(C)c2cccc3cccc(c23)N1C`?
OX1R antag-1: 70*; TAAR1 antag: 8; TAAR1 agonist: 10; OX1R antag-2: -11; CHO parental Ca: 2; GalR3 antag: -4

Results for CC(=O)c1c(-c2ccc(Cl)cc2)c2ccccc2[nH]c1=O ?
OX1R antag-1: 11; TAAR1 antag: 22; TAAR1 agonist: 2; OX1R antag-2: -21; CHO parental Ca: -12; GalR3 antag: -6

Results for Cc1ccc(S(=O)(=O)N(C(=O)c2ccncc2)c2ccc3oc4c(c3c2)CCCC4)cc1[N+](=O)[O-] ?
OX1R antag-1: 52; TAAR1 antag: -6; TAAR1 agonist: 0; OX1R antag-2: -13; CHO parental Ca: -10; GalR3 antag: 3

How did O=C1c2ccccc2-c2onc3ccc(NCc4ccco4)c1c23 do in these assays?
OX1R antag-1: 82*; OX1R antag-2: 62*; CHO parental Ca: 37

Results for COc1cc(C2SCC(=O)N2Cc2ccccc2)ccc1O (stereo not drawn) ?
OX1R antag-1: -9; TAAR1 antag: 11; TAAR1 agonist: 0; OX1R antag-2: -6; CHO parental Ca: -3; GalR3 antag: -8

How did O=C(N/N=C/c1cc(Br)c(Br)o1)c1cc2ccccc2o1 do in these assays?
OX1R antag-1: 62*; TAAR1 antag: -5; TAAR1 agonist: 2; OX1R antag-2: -2; CHO parental Ca: 15; GalR3 antag: -2

Results for O=C(C1CCN(S(=O)(=O)c2cccc3cccnc23)CC1)N1CCCC1 ?
OX1R antag-1: 7; TAAR1 antag: 1; TAAR1 agonist: 2; OX1R antag-2: -3; CHO parental Ca: 7; GalR3 antag: 1

What do the screens show for `O=C(COc1ccc(OCc2ccccc2)cc1)NC1CCOC1=O` (stereo not drawn)?
OX1R antag-1: 28; TAAR1 antag: 0; TAAR1 agonist: 13; OX1R antag-2: -2; CHO parental Ca: 38*; GalR3 antag: -5

Results for c1cncc(Oc2ccc(NCCc3c[nH]c4ccccc34)cc2)c1 ?
TAAR1 antag: 32; TAAR1 agonist: 7; GalR3 antag: -8

How did CCC(C)[C@H]1CNCCN1CCc1cccc2ccccc12 (stereo partly drawn) do in these assays?
OX1R antag-1: 6; TAAR1 antag: -11; TAAR1 agonist: 14; OX1R antag-2: -30; CHO parental Ca: -10; GalR3 antag: -7

How did O=C(Cc1cccc(NC(=O)C2CCCN(C(=O)C3CC3)C2)c1)Nc1cccc(C(=O)N2CCOCC2)c1 (stereo not drawn) do in these assays?
TAAR1 antag: -6; TAAR1 agonist: 0; GalR3 antag: -6

How did COc1ccc(-c2csc(NC(=O)CN3C(=O)C4CC=CCC4C3=O)n2)cc1OC (stereo not drawn) do in these assays?
OX1R antag-1: 19; TAAR1 antag: 27; TAAR1 agonist: 12; OX1R antag-2: -4; CHO parental Ca: -1; GalR3 antag: -1

Results for Cc1ccc2c(=O)n3c(nc2c1)C(Cc1ccccc1)NC(=O)c1cc(Cl)ccc1-3 (stereo not drawn) ?
OX1R antag-1: 1; TAAR1 antag: -1; TAAR1 agonist: 24; OX1R antag-2: -19; CHO parental Ca: -13; GalR3 antag: -3

Source: PubChem (The Scripps Research Institute Molecular Screening Center)
